From publication PMC11962390 (Molecular Cancer Therapeutics, 2025)

Key:
primary HGSC organoids = test: Organoid drug-response profiling, whole panel; format: cell-based, human; conditions: 96 hours
Procedure, shortened: (§1)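 Patient-derived HGSC organoids were embedded in BME-2 droplets in 384-well ultralow-attachment plates and grown 7–10 days with medium changes every 2–3 days. Test compounds were added in five 10-fold dilutions, with DMSO and 10 μmol/L bortezomib as controls. After 96 h at 37°C, wells were stained 2 h with CellTox Green and Hoechst 33342 (5 μg/mL final) and imaged confocally. Survival was normalized to controls and fitted by four-parameter fit (bottom 0), mean ± SD, n = 2.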

OV81-CP40 spheres = test: 3D CellTiter-Glo cell viability assay of spheres; format: cell-based, human; conditions: OV81-CP40 grown in 3D (spheroids), 48 hours
Procedure, shortened: (§2)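 Cells (500) were seeded in MammoCult with proliferation supplement in ultralow-attachment 96-well plates to form spheres. Seven days after plating, the spheres were treated with the test compound. CellTiter-Glo 3D luminescence was read 48 h later. Dose–response curves were fitted by sigmoidal variable-slope fit.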

OV231-CP30 spheres = test: 3D CellTiter-Glo cell viability assay of spheres; format: cell-based, human; conditions: OV231-CP30 grown in 3D (spheroids), 48 hours
Procedure, shortened: as §2

OV-UM32.1 cells = test: 3D CellTiter-Glo cell viability assay; format: cell-based, human; conditions: OV-UM32.1, 3D, 48 hours
OV-UM50.2 cells = test: 3D CellTiter-Glo cell viability assay; format: cell-based, human; conditions: OV-UM50.2, 3D, 48 hours
OV-UM52.1 cells = test: 3D CellTiter-Glo cell viability assay; format: cell-based, human; conditions: OV-UM52.1, 3D, 48 hours
Procedure, shortened: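 Primary HGSC cells were grown as 3D spheres in MammoCult with supplement on ultralow-attachment plates and treated with a dose curve of test compound. CellTiter-Glo 3D luminescence was read after 48 h. Values were expressed relative to DMSO (mean ± SEM, n = 3). The curve was fitted with bottom constrained to 0 and top to 1.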

OV81-CP40 cells [1] = test: CellTiter-Glo cell viability assay; format: cell-based, human
OV231-CP30 cells [2] = test: CellTiter-Glo cell viability assay; format: cell-based, human; conditions: OV231-CP30, 48 hours, Fig. 2B
Procedure, shortened: (§3)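 2D culture in the cells' own medium in 96-well plates. Cells were treated with a dose curve of test compound one day after plating. CellTiter-Glo luminescence was read after 48 h. Viability was expressed as fold change to DMSO (mean ± SEM, n = 3). EC50 came from a sigmoidal variable-slope fit.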

FT237 cells [3] = test: CellTiter-Glo cell viability assay; format: cell-based, human; conditions: nonmalignant fallopian tube secretory cell line FT237, 48 hours
Procedure, shortened: as §3

FT194 cells = test: CellTiter-Glo cell viability assay; format: cell-based, human; conditions: nonmalignant fallopian tube secretory cell line FT194, 48 hours
Procedure, shortened: as §3

OV81-CP40 cells [4] = test: MTT cell viability assay; format: cell-based, human
OV231-CP30 cells [5] = test: MTT cell viability assay; format: cell-based, human
JHUEM7 cells = test: MTT cell viability assay; format: cell-based, human; conditions: TNIK-null JHUEM7, 48 hours, Fig. 3K
HEC1B cells = test: MTT cell viability assay; format: cell-based, human; conditions: dose response up to 10 μmol/L, 48 hours, unable to generate an EC50
[6] = tested on: P8_rAsc patient-derived organoid; test: Organoid drug-response profiling; format: cell-based, human; conditions: 96 hours
Procedure, shortened: as §1

[7] = tested on: P10_rPlfl patient-derived organoid; test: Organoid drug-response profiling; format: cell-based, human; conditions: organoid P10_rPIfl, 96 hours
Procedure, shortened: as §1

[8] = tested on: P12_rPer patient-derived organoid; test: Organoid drug-response profiling; format: cell-based, human; conditions: 96 hours
Procedure, shortened: as §1

[9] = tested on: panel of 377 human wild-type kinases; test: Kinase selectivity profiling, KinaseProfiler; format: biochemical; conditions: of 377 human wildtype kinases
Procedure, shortened: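 Radiometric 33P transfer from [γ-33P]ATP to peptide/protein substrates was used, in 8 mmol/L MOPS pH 7.0 with 0.2 mmol/L EDTA and kinase-specific metal supplements. Lipid and atypical kinases were run by HTRF in HEPES buffer. […] Output was % activity remaining, with full inhibition set by reference inhibitors.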

[10] = tested on: canonical Wnt pathway activation (reporter TOP-GFP) in OV81-CP40 cells; test: TOP-GFP and FOP-GFP assay; format: cell-based, human; conditions: OV81-CP40, 6 hours, 20 mmol/L LiCl, […] NCB-0846 or 100 nmol/L NVP-2
Procedure, shortened: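 OV81-CP40 cells stably expressing lentiviral TOP-GFP or FOP-GFP reporters were plated and treated one day later for 6 h with LiCl and/or test compounds. Cells were harvested, PBS-washed and run by flow cytometry at 10,000 cells per sample, gating the top ~10% GFP-positive cells. Results were given as TOP/FOP, mean ± SEM, n = 3, by one-way ANOVA.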

FT237 cells [11] = test: MTT cell viability assay; format: cell-based, human; conditions: FT237, 48 hours, nondeterminable up to highest dose, Supplementary Fig. S5D
[12] = OV81-CP40, MTT used to generate CI, Fig. 2D

N.N.O=C([O-])C1(C(=O)[O-])CCC1.[Pt+2] [Carboplatin, carboplatin]
survival (primary HGSC organoids; all 13 organoids tested, at 10 μmol/L): ≥ 50%
IC50 (primary HGSC organoids; five of the 13 organoids): < 100 µM
reduction in survival (primary HGSC organoids; only one organoid, at 100 μmol/L): greater than 70%

OC1CCC(Oc2cccc3cnc(Nc4ccc5nc[nH]c5c4)nc23)CC1 (stereo not shown) [NCB-0846]
EC50 (OV81-CP40 spheres): 710 nM
EC50 (OV231-CP30 spheres): 1590 nM
EC50 (OV-UM32.1 cells): 4.33 µM
EC50 (OV-UM50.2 cells): 1.6 µM
EC50 (OV-UM52.1 cells): 2.61 µM
EC50 (OV81-CP40 cells [1]; OV81-CP40, 48 hours, Fig. 2B): 465 nM
EC50 (OV81-CP40 cells [1]; OV81-CP40, LiCl+-treated cells (20 mmol/L LiCl), 48 hours, Fig. 3A): 2120 nM
EC50 (OV81-CP40 cells [1]; OV81-CP40, LiCl−-treated cells, 48 hours, Fig. 3A): 585 nM
EC50 (OV81-CP40 cells [1]; OV81-CP40 transfected with siCDK9 9, 48 hours, Fig. 5C): 161 nM
EC50 (OV81-CP40 cells [1]; OV81-CP40 transfected with siCDK9 11, 48 hours, Fig. 5C): 142 nM
EC50 (OV81-CP40 cells [1]; OV81-CP40 transfected with siControl, 48 hours, Fig. 5C): 399 nM
EC50 (OV231-CP30 cells [2]): 584 nM
response of cell viability to dose curve (FT237 cells [3]): minimally responsive
response of cell viability to dose curve (FT194 cells): minimally responsive
EC50 (OV81-CP40 cells [4]; [12]): 464 nM
EC50 (OV231-CP30 cells [5]; OV231-CP30, MTT used to generate CI, Fig. 2D): 440 nM
reduction in cell viability at maximal doses (JHUEM7 cells): ~50%
EC50 (HEC1B cells): > 10 µM
IC50 [6]: > 10 µM
IC50 [7]: > 10 µM
IC50 [8]: 4.03 µM
number of kinase hits [9]: 175
TOP-GFP induction after LiCl addition [10]: significantly decrease

OC1CCC(Oc2cccc3cnc(Nc4ccc5nc[nH]c5c4)nc23)CC1 (stereo not shown) [NCB-0970]
EC50 (OV81-CP40 cells [4]; read-out: 48-hour EC50, OV81-CP40, 48 hours, Supplementary Fig. S2E): 9920 nM
EC50 (OV231-CP30 cells [5]; read-out: 48-hour EC50, OV231-CP30, 48 hours, Supplementary Fig. S2E): 3640 nM

COC[C@@H](C)NC1CCC(Nc2cc(-c3cccc(NCC4(C#N)CCOCC4)n3)c(Cl)cn2)CC1 (stereo partly shown) [NVP-2]
EC50 (OV81-CP40 spheres): 52.1 nM
EC50 (OV231-CP30 spheres): 60.3 nM
EC50 (OV81-CP40 cells [4]; OV81-CP40, 48 hours, Supplementary Fig. S5D): 12.7 nM
EC50 (FT237 cells [11]): > 80 nM
TOP-GFP induction after LiCl addition [10]: significantly decrease

N.N.[Cl][Pt][Cl] [cisplatin]
EC50 (OV-UM32.1 cells): 12.9 µM
EC50 (OV-UM50.2 cells): 22.2 µM
EC50 (OV-UM52.1 cells): 9.63 µM
EC50 (OV81-CP40 cells [4]; [12]): non determinable (ND)
